ChEMBL document CHEMBL1154833, “Curcuminoid analogs with potent activity against Trypanosoma and Leishmania species” (Eur J Med Chem, 2010)

Assays:
Leishmania mexicana = assay: Antileishmanial activity against Leishmania mexicana MNYC/BZ/62/M379 amastigotes after 48 hrs by alamar blue assay; format: functional, organism-based
Outline: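 Axenic L. mexicana MNYC/BZ/62/M379 amastigotes kept at 33 °C under CO2 in Schneider's Drosophila medium with 20% FBS and 0.3% gentamycin. Alamar Blue fluorescence read-out.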

HEK293 = assay: Cytotoxicity against HEK293 cells after 16 hrs by alamar blue assay; format: cell-based, Homo sapiens
Outline: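 HEK293T cells grown in DMEM-based medium with 10% newborn bovine serum at 37 °C, 5% CO2. Doubling dilutions of compound added for 16 h, then resazurin added. Fluorescence read at emission 590 nm after a further 24 h.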

[1] = tested on: Trypanosoma brucei brucei; assay: Antitrypanosomal activity against multidrug-resistant Trypanosoma brucei brucei B48 after 48 hrs by alamar blue assay; format: functional, organism-based; conditions: B48, 48 h
[2] = tested on: Trypanosoma brucei brucei; assay: Antitrypanosomal activity against diminazene-resistant Trypanosoma brucei brucei deltaTbat1-KO after 48 hrs by alamar blue assay; format: functional, organism-based
Leishmania major = assay: Antileishmanial activity against Leishmania major Friedlin promastigotes after 48 hrs by alamar blue assay; format: functional, organism-based
Outline: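 L. major Friedlin promastigotes grown in HOMEM with 10% FBS at 25 °C. Alamar Blue fluorescence assay in 96-well plates. 3–6 independent experiments unless noted.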

[3] = tested on: Trypanosoma brucei brucei; assay: Antitrypanosomal activity against Trypanosoma brucei brucei 427 after 48 hrs by alamar blue assay; format: functional, organism-based
Trypanosoma evansi = assay: Antitrypanosomal activity against Trypanosoma evansi ITMAV170475 after 48 hrs by alamar blue assay; format: functional, organism-based; conditions: ITMAV170475, 48 h
Outline: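 Culture-adapted T. evansi ITMAV170475 seeded at 1.5 ×10⁵ trypanosomes/ml in HMI9/20% FBS. Exposed to compound for 48 h, then incubated with Alamar Blue for 24 h, all at 37 °C under CO2. Assay validated against hemocytometer cell counts. EC50 from a variable-slope sigmoid fit.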

[4] = Leishmania mexicana, MNYC/BZ/62/M379, 48 h, read-out: EC50
[5] = Homo sapiens, HEK293, 16 h, read-out: EC50
[6] = Leishmania major, Friedlin, 48 h, read-out: EC50
[7] = Trypanosoma brucei, 427, 48 h, read-out: EC50

Row | Compound | EC50 (Leishmania mexicana; [4]) [µM] | EC50 (HEK293; [5]) [µM] | EC50 [1] [µM] | EC50 [2] [µM] | EC50 (Leishmania major; [6]) [µM] | EC50 [3, 7] [µM] | EC50 (Trypanosoma evansi) [µM] | EC50 (Leishmania mexicana) | EC50 (HEK293; hek293) | EC50 (Leishmania major) | EC50 [3]
1 | COc1ccc(/C=C/C(=O)CC(=O)/C=C/c2ccc(OC)c(OC)c2)cc1 | 61 | 690 | 1.9 | 1.9 | 23 | 1.6 | – | – | – | – | –
2 | COc1cc(CCC(=O)CC(=O)CCc2ccc(O)c(OC)c2)ccc1O [TETRAHYDROCURCUMIN] | 43 | 120 | 12 | 37 | 90 | 21 | – | – | – | – | –
3 | O=C(/C=C/c1ccc(O)cc1)CC(=O)/C=C/c1ccc(O)cc1 [BISDEMETHOXYCURCUMIN] | 63 | 200 | 4.5 | 9.5 | 72 | 7.7 | – | – | – | – | –
4 | N=C(N)c1ccc(/N=N/Nc2ccc(C(=N)N)cc2)cc1 [DIMINAZENE] | – | – | 1 | 2.4 | – | 0.12 | 0.018 | – | – | – | –
5 | COc1cc(/C=C/C=C/C(=O)/C=C/c2ccc(O)c(OC)c2)ccc1O | 4.8 | 22 | 0.58 | 1.4 | 7.4 | 1.1 | – | – | – | – | –
6 | O=C(CCc1ccc(O)c(O)c1)CC(=O)CCc1ccc(O)c(O)c1 [DIDEMETHYLTETRAHYDROCURCUMIN] | 53 | 150 | 1.7 | 1.5 | > 100 | 1.9 | – | – | – | – | –
7 | COc1cc(/C=C/C(=O)CC(=O)/C=C/c2ccc(O)cc2)ccc1OC(=O)c1ccccc1 | > 100 | 370 | 4.7 | 1.6 | 42 | 1.2 | – | – | – | – | –
8 | CCCCCOc1ccc(CC/C=C/C(=O)CCc2ccc(OCCCCC)c(OC)c2)cc1OC | 53 | 43 | 1.8 | 1.2 | 6.6 | 1.1 | – | – | – | – | –
9 | COc1ccc(/C=C/C(=O)CC(=O)/C=C/c2ccc(O)cc2)cc1 | 32 | 400 | 2.9 | 8.8 | 87 | 8.9 | – | – | – | – | –
10 | N=C(N)c1ccc(OCCCCCOc2ccc(C(=N)N)cc2)cc1 [PENTAMIDINE] | 16 | – | 0.67 | – | 3.8 | – | – | – | – | – | –
11 | COc1cc(/C=C/C(=O)CC(=O)/C=C/c2ccc(OCC=C(C)C)c(OC)c2)ccc1O | 21 | > 500 | 2 | 1.7 | 7.6 | 1.4 | – | – | – | – | –
12 | COc1cc(/C=C/C(=O)CC(=O)/C=C/c2ccc(OCCO)cc2)ccc1O | 32 | 46 | 1.1 | 0.85 | 9.7 | 0.7 | – | – | – | – | –
13 | COc1cc(/C=C/C(=O)CC(=O)/C=C/c2ccc(OC(=O)c3ccccc3)cc2)ccc1OC(=O)c1ccccc1 | – | – | – | – | – | – | – | ND(Insoluble) | ND(Insoluble) | ND(Insoluble) | ND(Insoluble)
14 | COc1cc(/C=C/C(=O)/C=C/CCc2ccc(O)c(OC)c2)ccc1O | 4.6 | 8.1 | 0.1 | 0.22 | 2.7 | 0.22 | 0.21 | – | – | – | –
15 | COc1cc(CCC(=O)CC(=O)CCc2ccc(O)cc2)ccc1O [TETRAHYDRODEMETHOXYCURCUMIN] | > 50 | – | 18 | 34 | > 100 | 22 | – | – | – | – | –
16 | COc1cc(/C=C/C(=O)CC(=O)/C=C/c2ccc(OCC=C(C)C)cc2)ccc1OCC=C(C)C | 27 | > 500 | 3.1 | 2.9 | 48 | 1.9 | – | – | – | – | –
17 | O=C(/C=C/CCc1ccc(O)c(O)c1)CCc1ccc(O)c(O)c1 [DEHYDROHIRSUTANONOL] | 17 | 220 | – | 3.2 | > 100 | 2.5 | – | – | – | – | –
18 | O=C(/C=C/c1ccc(O)cc1)CC(=O)/C=C/c1ccc(OC(=O)c2ccccc2)cc1 | > 100 | 270 | 12 | 10 | 60 | 4.1 | – | – | – | – | –
19 | COc1cc(/C=C/C(=O)CC(=O)/C=C/c2ccc(OC(C)=O)c(OC)c2)ccc1OC(C)=O | 34 | 80 | 1.2 | 2.2 | 73 | 1.6 | – | – | – | – | –
20 | COc1ccc(/C=C/C(=O)CC(=O)/C=C/c2ccc(O)c(OC)c2)cc1 | 38 | 79 | 2.1 | 2 | 23 | 1.7 | – | – | – | – | –

Row | Compound | EC50 (Leishmania mexicana; [4]) [µM] | EC50 (HEK293; [5]) [µM] | EC50 [1] [µM] | EC50 [2] [µM] | EC50 (Leishmania major; [6]) [µM] | EC50 [3, 7] [µM] | EC50 (Trypanosoma evansi) [µM] | EC50 (Leishmania mexicana) | EC50 (HEK293; hek293) | EC50 (Leishmania major) | EC50 [3]
21 | O=C(/C=C/c1ccc(O)c(O)c1)CC(=O)/C=C/c1ccc(O)c(O)c1 | 12 | 39 | 3.4 | 2.5 | 26 | 1.8 | – | – | – | – | –
22 | COc1cc(/C=C/C(O)=C/C(=O)/C=C/c2ccc(O)cc2)ccc1O [DEMETHOXYCURCUMIN] | 37 | 40 | 2.2 | 5.9 | 37 | 4.6 | – | – | – | – | –
23 | COc1cc(CCCCC(=O)CCc2ccc(O)c(OC)c2)ccc1O | > 50 | 140 | 27 | 28 | 37 | 32 | – | – | – | – | –
24 | COc1cc(CC/C=C/C(=O)CCc2ccc(OC(C)=O)c(OC)c2)ccc1OC(C)=O | 35 | 30 | 0.021 | 0.042 | 7.8 | 0.052 | – | – | – | – | –
25 | O=C(CCc1ccc(O)cc1)CC(=O)CCc1ccc(O)cc1 [LETESTUIANIN C] | 64 | 350 | 5.1 | 4 | 80 | 2.5 | – | – | – | – | –
26 | COc1cc(/C=C/C(=O)CC(=O)/C=C/c2ccc(OCCO)c(OC)c2)ccc1O | 30 | 25 | 1.8 | 2.9 | 22 | 2.9 | – | – | – | – | –
27 | COc1cc(/C=C/C(=O)CC(=O)/C=C/c2ccc(OC(C)=O)cc2)ccc1OC(C)=O | 43 | 49 | 0.92 | 2 | > 100 | 1.5 | – | – | – | – | –
28 | O=C(/C=C/c1ccc(OC(=O)c2ccccc2)cc1)CC(=O)/C=C/c1ccc(OC(=O)c2ccccc2)cc1 | – | – | – | – | – | – | – | ND(Insoluble) | ND(Insoluble) | ND(Insoluble) | ND(Insoluble)
29 | COc1cc(/C=C/C=C/C(=O)CCc2ccc(O)c(OC)c2)ccc1O | 22 | 76 | 2.2 | 9.7 | 30 | 4.1 | – | – | – | – | –
30 | COc1cc(CCC(O)CC(O)CCc2ccc(O)c(OC)c2)ccc1O (stereo not given) [OCTAHYDROCURCUMIN] | > 100 | – | > 100 | 61 | > 100 | 78 | – | – | – | – | –
31 | COc1cc(/C=C/C(=O)CC(=O)/C=C/c2ccc(OC(=O)c3ccccc3)cc2)ccc1O | > 100 | > 500 | 7.8 | 7.8 | 20 | 3.7 | 2.9 | – | – | – | –
32 | COc1cc(CCC(=O)CC(O)CCc2ccc(O)c(OC)c2)ccc1O (stereo not given) [HEXAHYDROCURCUMIN] | > 100 | 370 | 5.9 | 38 | > 100 | 17 | – | – | – | – | –
33 | COc1cc(CCC(=O)CC(=O)CCc2ccc(O)c(O)c2)ccc1O | 16 | 130 | 0.43 | 0.52 | 11 | 0.5 | – | – | – | – | –
34 | COc1ccc(CCC(=O)CC(O)CCc2ccc(OC)c(OC)c2)cc1OC (stereo not given) | > 100 | 370 | – | – | 41 | – | – | – | – | – | –
35 | CCCOc1ccc(/C=C/C(=O)CC(=O)/C=C/c2ccc(OCCC)c(OC)c2)cc1OC | 34 | > 500 | 1.6 | 1.8 | 28 | 1.3 | – | – | – | – | –
36 | COc1cc(/C=C/C(=O)CC(=O)/C=C/c2cc(OC)c(O)c([N+](=O)[O-])c2)ccc1O | 14 | 82 | 25 | 18 | 28 | 15 | – | – | – | – | –
37 | COc1cc(/C=C/C(=O)CC(=O)/C=C/c2ccc(OC(=O)c3ccccc3)c(OC)c2)ccc1OC(=O)c1ccccc1 | – | – | – | – | – | – | – | ND(Insoluble) | ND(Insoluble) | ND(Insoluble) | ND(Insoluble)
38 | COc1cc(/C=C/C(=O)CC(=O)/C=C/c2ccc(OC(=O)c3ccccc3)c(OC)c2)ccc1O | 76 | 94 | 2.1 | 3.8 | 9.3 | 3.1 | 1.5 | – | – | – | –
39 | COc1cc(/C=C/C(=O)CC(=O)/C=C/c2ccc(OCCO)c(OC)c2)ccc1OCCO | 37 | 20 | 1.6 | 2.3 | 33 | 1.8 | – | – | – | – | –
